Assay results as given in ChEMBL document CHEMBL1153726, “Synthesis and anticancer activity of sclerophytin-inspired hydroisobenzofurans” (Bioorg Med Chem Lett, 2009).

Assays:
Assay type in all cases: functional
[1] = test system: IGROV-1; assay: Growth inhibition of human IGROV1 cells after 96 hrs by MTT assay; settings: IGROV-1, 96 h
Method in brief: (§1)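 Run in the NCI 60 human tumour cell line panel as a five-dose assay. GI50 and LC50 were reported for each cell line.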

[2] = test system: NCI-H226; assay: Growth inhibition of human NCI-H226 cells at 10 nM after 96 hrs by MTT assay; design: scale not given: the % may be the effect or the level left
[3] = test system: SK-MEL-5; assay: Growth inhibition of human SK-MEL-5 cells at 1 nM after 96 hrs by MTT assay; design: scale not given: the % may be the effect or the level left
[4] = test system: COLO 205; assay: Growth inhibition of human COLO205 cells at 10 nM after 96 hrs by MTT assay; design: scale not given: the % may be the effect or the level left
[5] = test system: KM12; assay: Growth inhibition of human KM12 cells after 96 hrs by MTT assay; settings: KM12, 96 h; method in brief: as §1
[6] = test system: SK-MEL-5; assay: Growth inhibition of human SK-MEL-5 cells at 100 nM after 96 hrs by MTT assay; design: scale not given: the % may be the effect or the level left
[7] = Growth inhibition of human Hs 578T cells at 1 uM after 96 hrs by MTT assay; design: scale not given: the % may be the effect or the level left
[8] = test system: MDA-MB-435; assay: Growth inhibition of human MDA-MB-435 cells at 100 nM after 96 hrs by MTT assay; design: scale not given: the % may be the effect or the level left
[9] = test system: HCT-116; assay: Growth inhibition of human HCT116 cells at 10 nM after 96 hrs by MTT assay; design: scale not given: the % may be the effect or the level left
[10] = test system: KM12; assay: Growth inhibition of human KM12 cells at 1 uM after 96 hrs by MTT assay; design: scale not given: the % may be the effect or the level left
[11] = test system: SF-539; assay: Growth inhibition of human SF539 cells at 100 nM after 96 hrs by MTT assay; design: scale not given: the % may be the effect or the level left
[12] = test system: SR; assay: Growth inhibition of human SR cells at 10 uM after 96 hrs by MTT assay; design: scale not given: the % may be the effect or the level left
[13] = test system: OVCAR-8; assay: Growth inhibition of human OVCAR8 cells at 10 uM after 96 hrs by MTT assay; design: scale not given: the % may be the effect or the level left
[14] = test system: HT-29; assay: Growth inhibition of human HT-29 cells after 96 hrs by MTT assay; settings: HT-29, 96 h; method in brief: as §1
[15] = test system: HL-60(TB); assay: Growth inhibition of human HL-60(TB) cells at 100 nM after 96 hrs by MTT assay; design: scale not given: the % may be the effect or the level left
[16] = test system: SK-MEL-2; assay: Growth inhibition of human SK-MEL-2 cells at 1 nM after 96 hrs by MTT assay; design: scale not given: the % may be the effect or the level left
[17] = test system: MCF7; assay: Growth inhibition of human MCF7 cells at 10 nM after 96 hrs by MTT assay; design: scale not given: the % may be the effect or the level left
[18] = test system: ACHN; assay: Growth inhibition of human ACHN cells at 10 nM after 96 hrs by MTT assay; design: scale not given: the % may be the effect or the level left
[19] = test system: K562; assay: Growth inhibition of human K562 cells after 96 hrs by MTT assay; settings: K562, 96 h; method in brief: as §1
[20] = test system: DU-145; assay: Growth inhibition of human DU145 cells at 1 nM after 96 hrs by MTT assay; design: scale not given: the % may be the effect or the level left
[21] = test system: NCI-H522; assay: Growth inhibition of human NCI-H522 cells at 10 nM after 96 hrs by MTT assay; design: scale not given: the % may be the effect or the level left
[22] = test system: SK-MEL-5; assay: Growth inhibition of human SK-MEL-5 cells at 10 uM after 96 hrs by MTT assay; design: scale not given: the % may be the effect or the level left
[23] = test system: CAKI-1; assay: Growth inhibition of human Caki1 cells after 96 hrs by MTT assay; settings: CAKI-1, 96 h
[24] = test system: Malme-3M; assay: Growth inhibition of human MALME-3M cells at 10 nM after 96 hrs by MTT assay; design: scale not given: the % may be the effect or the level left
[25] = test system: HT-29; assay: Growth inhibition of human HT-29 cells at 10 nM after 96 hrs by MTT assay; design: scale not given: the % may be the effect or the level left
[26] = test system: SNB-19; assay: Growth inhibition of human SNB19 cells at 1 uM after 96 hrs by MTT assay; design: scale not given: the % may be the effect or the level left
[27] = test system: SN12C; assay: Growth inhibition of human SN12C cells at 100 nM after 96 hrs by MTT assay; design: scale not given: the % may be the effect or the level left
[28] = test system: M14; assay: Growth inhibition of human M14 cells at 10 uM after 96 hrs by MTT assay; design: scale not given: the % may be the effect or the level left
[29] = test system: HOP-62; assay: Growth inhibition of human HOP62 cells at 10 uM after 96 hrs by MTT assay; design: scale not given: the % may be the effect or the level left
[30] = test system: PC-3; assay: Growth inhibition of human PC3 cells after 96 hrs by MTT assay; settings: PC-3, 96 h
Method in brief: (§2)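 Tested in the NCI 60-cell-line panel in five-dose format; GI50 and LC50 values reported for each cell line.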

[31] = test system: M14; assay: Growth inhibition of human M14 cells at 1 nM after 96 hrs by MTT assay; design: scale not given: the % may be the effect or the level left
[32] = test system: SW-620; assay: Growth inhibition of human SW620 cells at 10 nM after 96 hrs by MTT assay; design: scale not given: the % may be the effect or the level left
[33] = test system: NCI-H460; assay: Growth inhibition of human NCI-H460 cells at 10 nM after 96 hrs by MTT assay; design: scale not given: the % may be the effect or the level left
[34] = test system: UACC-257; assay: Growth inhibition of human UACC257 cells at 1 uM after 96 hrs by MTT assay; design: scale not given: the % may be the effect or the level left
[35] = Growth inhibition of human RPMI8266 cells at 10 nM after 96 hrs by MTT assay; design: scale not given: the % may be the effect or the level left
[36] = test system: UO-31; assay: Growth inhibition of human UO31 cells at 10 uM after 96 hrs by MTT assay; design: scale not given: the % may be the effect or the level left
[37] = test system: BT-549; assay: Growth inhibition of human BT549 cells at 10 nM after 96 hrs by MTT assay; design: scale not given: the % may be the effect or the level left
[38] = test system: SNB-75; assay: Growth inhibition of human SNB75 cells after 96 hrs by MTT assay; settings: SNB-75, 96 h; method in brief: as §2
[39] = test system: NCI-H23; assay: Growth inhibition of human NCI-H23 cells at 1 nM after 96 hrs by MTT assay; design: scale not given: the % may be the effect or the level left
[40] = test system: HOP-62; assay: Growth inhibition of human HOP62 cells at 1 uM after 96 hrs by MTT assay; design: scale not given: the % may be the effect or the level left
[41] = test system: HOP-62; assay: Growth inhibition of human HOP62 cells at 10 nM after 96 hrs by MTT assay; design: scale not given: the % may be the effect or the level left
[42] = read-out: LC50 (the source's name)
[43] = read-out: Log10GI50 (converted)
[44] = read-out: Log10LC50 (converted)

## C=C(C)[C@H]1CC=C(C)C2=CO[C@@H](c3ccccc3F)[C@@H]21
[1]; read-out: GI50
  GI50: 11.3 µM
[1]; [42]
  CC50: > 100 µM
[1]; [43]
  GI50: 11.2 µM
[1]; [44]
  CC50: > 100 µM
[1]; read-out: Log10TGI (converted)
  TGI: 34.7 µM
[1]; read-out: TGI
  TGI: 34.6 µM
[2]
  Activity: 89%
[3]
  Activity: 91%
[4]
  Activity: 84%
[5]; read-out: GI50
  GI50: 4.02 µM
[5]; read-out: LC50
  LC50: 40.4 µM
[5]; [43]
  GI50: 3.98 µM
[5]; [44]
  LC50: 40.7 µM
[5]; read-out: Log10TGI (converted)
  TGI: 15.8 µM
[5]; read-out: TGI
  TGI: 15.7 µM
[6]
  Activity: 69%
[7]
  Activity: 28%
[8]
  Activity: 84%
[9]
  Activity: 88%
[10]
  Activity: 24%
[11]
  Activity: 84%
[12]
  Activity: 62.58%
[13]
  Activity: 94.8%
[14]; read-out: GI50
  GI50: 3.41 µM
[14]; read-out: LC50
  LC50 (50% lethal concentration): 43.2 µM
[14]; [43]
  GI50: 3.39 µM
[14]; [44]
  LC50 (50% lethal concentration): 43.7 µM
[14]; read-out: Log10TGI (converted)
  TGI: 15.5 µM
[14]; read-out: TGI
  TGI: 15.6 µM
[15]
  Activity: 92%
[16]
  Activity: 88%
[17]
  Activity: 103%
[18]
  Activity: 96%
[19]; read-out: GI50
  GI50: 2.04 µM
[19]; [42]
  CC50: 49.3 µM
[19]; [43]
  GI50: 2.04 µM
[19]; [44]
  CC50: 49 µM
[19]; read-out: Log10TGI (converted)
  TGI: 13.2 µM
[19]; read-out: TGI
  TGI: 13.2 µM
[20]
  Activity: 88%
[21]
  Activity: 77%
[22]
  Activity: 84.67%
[23]; read-out: GI50
  GI50: 5.5 µM
[23]; [42]
  CC50: > 100 µM
[23]; [43]
  GI50: 5.5 µM
[23]; [44]
  CC50: > 100 µM
[23]; read-out: Log10TGI (converted)
  TGI: 39.8 µM
[23]; read-out: TGI
  TGI: 39.8 µM
[24]
  Activity: 88%
[25]
  Activity: 92%
[26]
  Activity: 54%
[27]
  Activity: 79%
[28]
  Activity: 102.54%
[29]
  Activity: 108.33%
[30]; read-out: GI50
  GI50: 2.49 µM
[30]; [42]
  CC50: 57.2 µM
[30]; [43]
  GI50: 2.51 µM
[30]; [44]
  CC50: 57.5 µM
[30]; read-out: Log10TGI (converted)
  TGI: 16.6 µM
[30]; read-out: TGI
  TGI: 16.5 µM
[31]
  Activity: 97%
[32]
  Activity: 97%
[33]
  Activity: 97%
[34]
  Activity: 44%
[35]
  Activity: 56%
[36]
  Activity: 78.96%
[37]
  Activity: 84%
[38]; read-out: GI50
  GI50: 4.94 µM
[38]; read-out: LC50
  LC50: 56.9 µM
[38]; [43]
  GI50: 4.9 µM
[38]; [44]
  LC50: 57.5 µM
[38]; read-out: Log10TGI (converted)
  TGI: 20.4 µM
[38]; read-out: TGI
  TGI: 20.5 µM
[39]
  Activity: 98%
[40]
  Activity: 51%
[41]
  Activity: 97%
